In ChEMBL document CHEMBL5724801, “EUbOPEN Chemogenomics Library - Multiplex” (2024):
Values joined by “and” are separate entries in the source; they are usually repeats but may differ in a detail not shown here. Equal values may be shown once.

Test system: U2OS
Experiment: Multiplex assay against U2OS
Format: toxicity, cell-based
Conditions: human
Summary of the method: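 Live cells were stained at seeding with Hoechst33342, BioTracker Green Microtubule Cytoskeleton Dye, MitoTracker Red and Annexin V Alexa Fluor 680. Following compound addition, they were imaged on a CQ1 microscope at 37°C and 5% CO2 and gated by CellPathfinder machine learning into Hoechst high-intensity objects or normal cells, with normal cells split into healthy, pyknosed or fragmented nuclei and pyknosed cells into mitotic or apoptotic. Tubulin, mitochondrial-mass and membrane-permeability phenotypes are per cents of healthy-nucleus cells.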

[1] = 12 h, 1 µM, compound concentration 1 uM
[2] = 12 h, 10 µM, compound concentration 10 uM
[3] = 24 h, 1 µM, compound concentration 1 uM
[4] = 24 h, 10 µM, compound concentration 10 uM
[5] = 48 h, 1 µM, compound concentration 1 uM
[6] = 48 h, 10 µM, compound concentration 10 uM

SMILES: Cc1cc(-c2ccc3c(c2)CC[C@H]3N2CC3(CCN(C(=O)Cc4cn5cc(C)sc5n4)CC3)C2)ncn1 [PF-5190457]
- Population Apoptotic (%) [1]: 82% and 63%
- Population Fragmented Nuclei (%) [1]: 24% and 21%
- Population Healthy Nuclei (%) [1]: 65% and 66%
- Population Hoechst High Intensity Objects (%) [1]: 1% and 0%
- Population Membrane Permeable-Phenotype (%) [1]: 7% and 4%
- Population Mitochondria Different-Phenotype (%) [1]: 3%
- Population Mitotic Cells (%) [1]: 17% and 36%
- Population Normal (%) [1]: 98% and 100%
- Population Pyknosed Nuclei (%) [1]: 9% and 11%
- Population Tubulin-Different-Phenotype (%) [1]: 4% and 3%
- Total Cell Count [1]: 239 and 93
- Population Apoptotic (%) [2]: 61% and 71%
- Population Fragmented Nuclei (%) [2]: 18% and 14%
- Population Healthy Nuclei (%) [2]: 66% and 74%
- Population Hoechst High Intensity Objects (%) [2]: 2% and 1%
- Population Membrane Permeable-Phenotype (%) [2]: 7% and 8%
- Population Mitochondria Different-Phenotype (%) [2]: 5% and 10%
- Population Mitotic Cells (%) [2]: 38% and 28%
- Population Normal (%) [2]: 97% and 98%
- Population Pyknosed Nuclei (%) [2]: 14% and 11%
- Population Tubulin-Different-Phenotype (%) [2]: 5% and 6%
- Total Cell Count [2]: 238 and 126
- Population Apoptotic (%) [3]: 69% and 33%
- Population Fragmented Nuclei (%) [3]: 25% and 21%
- Population Healthy Nuclei (%) [3]: 66% and 76%
- Population Hoechst High Intensity Objects (%) [3]: 1% and 0%
- Population Membrane Permeable-Phenotype (%) [3]: 8% and 6%
- Population Mitochondria Different-Phenotype (%) [3]: 3% and 1%
- Population Mitotic Cells (%) [3]: 30% and 66%
- Population Normal (%) [3]: 98% and 99%
- Population Pyknosed Nuclei (%) [3]: 8% and 2%
- Population Tubulin-Different-Phenotype (%) [3]: 5% and 2%
- Total Cell Count [3]: 282 and 126
- Population Apoptotic (%) [4]: 67% and 84%
- Population Fragmented Nuclei (%) [4]: 18%
- Population Healthy Nuclei (%) [4]: 72% and 69%
- Population Hoechst High Intensity Objects (%) [4]: 2% and 1%
- Population Membrane Permeable-Phenotype (%) [4]: 3% and 11%
- Population Mitochondria Different-Phenotype (%) [4]: 0% and 8%
- Population Mitotic Cells (%) [4]: 32% and 15%
- Population Normal (%) [4]: 97% and 98%
- Population Pyknosed Nuclei (%) [4]: 9% and 12%
- Population Tubulin-Different-Phenotype (%) [4]: 1% and 4%
- Total Cell Count [4]: 295 and 154
- Population Apoptotic (%) [5]: 84% and 66%
- Population Fragmented Nuclei (%) [5]: 20% and 16%
- Population Healthy Nuclei (%) [5]: 71% and 78%
- Population Hoechst High Intensity Objects (%) [5]: 0% and 2%
- Population Membrane Permeable-Phenotype (%) [5]: 7% and 4%
- Population Mitochondria Different-Phenotype (%) [5]: 4% and 2%
- Population Mitotic Cells (%) [5]: 15% and 33%
- Population Normal (%) [5]: 99% and 97%
- Population Pyknosed Nuclei (%) [5]: 8% and 5%
- Population Tubulin-Different-Phenotype (%) [5]: 4% and 2%
- Total Cell Count [5]: 402 and 184
- Population Apoptotic (%) [6]: 74% and 76%
- Population Fragmented Nuclei (%) [6]: 16% and 18%
- Population Healthy Nuclei (%) [6]: 71%
- Population Hoechst High Intensity Objects (%) [6]: 3%
- Population Membrane Permeable-Phenotype (%) [6]: 5% and 11%
- Population Mitochondria Different-Phenotype (%) [6]: 2% and 6%
- Population Mitotic Cells (%) [6]: 25% and 23%
- Population Normal (%) [6]: 96%
- Population Pyknosed Nuclei (%) [6]: 12% and 10%
- Population Tubulin-Different-Phenotype (%) [6]: 3% and 4%
- Total Cell Count [6]: 389 and 217

SMILES: O=C(Nc1ccccc1Br)N[C@@H]1CCN(c2ccc(C(F)(F)F)cn2)C1 [SB-705498]
- Population Apoptotic (%) [1]: 38.89% and 33.33%
- Population Fragmented Nuclei (%) [1]: 1.94% and 6.43%
- Population Healthy Nuclei (%) [1]: 84.95% and 83.04%
- Population Hoechst High Intensity Objects (%) [1]: 0%
- Population Membrane Permeable-Phenotype (%) [1]: 1.14% and 2.82%
- Population Mitochondria Different-Phenotype (%) [1]: 0% and 3.52%
- Population Mitotic Cells (%) [1]: 61.11% and 66.67%
- Population Normal (%) [1]: 100%
- Population Pyknosed Nuclei (%) [1]: 13.11% and 10.53%
- Population Tubulin-Different-Phenotype (%) [1]: 0.86% and 0%
- Total Cell Count [1]: 412 and 171
- Population Apoptotic (%) [2]: 43.24% and 36.84%
- Population Fragmented Nuclei (%) [2]: 0.5% and 3.7%
- Population Healthy Nuclei (%) [2]: 90.35% and 82.22%
- Population Hoechst High Intensity Objects (%) [2]: 0%
- Population Membrane Permeable-Phenotype (%) [2]: 0.55% and 5.41%
- Population Mitochondria Different-Phenotype (%) [2]: 0% and 21.62%
- Population Mitotic Cells (%) [2]: 56.76% and 63.16%
- Population Normal (%) [2]: 100%
- Population Pyknosed Nuclei (%) [2]: 9.16% and 14.07%
- Population Tubulin-Different-Phenotype (%) [2]: 1.64% and 3.6%
- Total Cell Count [2]: 404 and 135
- Population Apoptotic (%) [3]: 45.28% and 27.59%
- Population Fragmented Nuclei (%) [3]: 2.03% and 4.69%
- Population Healthy Nuclei (%) [3]: 88.17% and 81.69%
- Population Hoechst High Intensity Objects (%) [3]: 0.18% and 0%
- Population Membrane Permeable-Phenotype (%) [3]: 0.21% and 2.87%
- Population Mitochondria Different-Phenotype (%) [3]: 0% and 10.34%
- Population Mitotic Cells (%) [3]: 54.72% and 72.41%
- Population Normal (%) [3]: 99.82% and 100%
- Population Pyknosed Nuclei (%) [3]: 9.8% and 13.62%
- Population Tubulin-Different-Phenotype (%) [3]: 0.84% and 0%
- Total Cell Count [3]: 542 and 213
- Population Apoptotic (%) [4]: 39.24% and 21.05%
- Population Fragmented Nuclei (%) [4]: 0.86% and 1.8%
- Population Healthy Nuclei (%) [4]: 85.49% and 86.83%
- Population Hoechst High Intensity Objects (%) [4]: 0%
- Population Membrane Permeable-Phenotype (%) [4]: 1.82% and 4.14%
- Population Mitotic Cells (%) [4]: 60.76% and 78.95%
- Population Normal (%) [4]: 100%
- Population Pyknosed Nuclei (%) [4]: 13.64% and 11.38%
- Population Tubulin-Different-Phenotype (%) [4]: 2.83% and 1.38%
- Population Apoptotic (%) [5]: 41.75% and 51.28%
- Population Fragmented Nuclei (%) [5]: 3.31% and 2.67%
- Population Healthy Nuclei (%) [5]: 86.67% and 86.93%
- Population Hoechst High Intensity Objects (%) [5]: 0%
- Population Membrane Permeable-Phenotype (%) [5]: 0.9% and 2.76%
- Population Mitochondria Different-Phenotype (%) [5]: 0% and 4.29%
- Population Mitotic Cells (%) [5]: 58.25% and 48.72%
- Population Normal (%) [5]: 100%
- Population Pyknosed Nuclei (%) [5]: 10.02% and 10.4%
- Population Tubulin-Different-Phenotype (%) [5]: 0.9% and 0.92%
- Total Cell Count [5]: 1028 and 375
- Population Apoptotic (%) [6]: 52.22% and 32.26%
- Population Fragmented Nuclei (%) [6]: 1.85% and 1.83%
- Population Healthy Nuclei (%) [6]: 89.37% and 86.81%
- Population Hoechst High Intensity Objects (%) [6]: 0.1% and 0%
- Population Membrane Permeable-Phenotype (%) [6]: 1.09% and 4.64%
- Population Mitochondria Different-Phenotype (%) [6]: 0.22% and 8.02%
- Population Mitotic Cells (%) [6]: 47.78% and 67.74%
- Population Normal (%) [6]: 99.9% and 100%
- Population Pyknosed Nuclei (%) [6]: 8.78% and 11.36%
- Population Tubulin-Different-Phenotype (%) [6]: 2.07% and 1.27%
